Laboratory results reported in ChEMBL document CHEMBL2034880, “Synthesis and biological evaluation of pyrimidine-based dual inhibitors of human epidermal growth factor receptor 1 (HER-1) and HER-2 tyrosine kinases” (J Med Chem, 2012).

Columns and labels:
[1] = Half life in human liver microsomes at 5 uM
[2] = Half life in rat liver microsomes at 5 uM
[3] = Half life in mouse liver microsomes at 5 uM
SK-BR-3 = experiment: Cytotoxicity against human SKBR3 cells overexpressing HER-2 gene after 72 hrs by SRB assay; assay type: functional, cell-based; settings: SK-BR-3, 72 h
Outline: (§1)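 A431 and SK-Br3 cells grown in DMEM (4.5 g/L glucose, 1.5 g/L sodium bicarbonate) with 10% FBS at 37 °C, humidified 5% CO2. Proliferation/growth inhibition IC50 values are means of three independent experiments, each run in duplicate.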

[4] = Half life in dog liver microsomes at 5 uM
A-431 = experiment: Cytotoxicity against human A431 cells overexpressing HER-1 gene after 72 hrs by SRB assay; assay type: functional, cell-based; settings: A-431, 72 h; outline: as §1
[5] = molecular target: Fibroblast growth factor receptor 1 (Homo sapiens, UniProt P11362); settings: 3 uM
[6] = molecular target: Platelet-derived growth factor receptor alpha (Homo sapiens, UniProt P16234); settings: 3 uM
[7] = molecular target: Platelet-derived growth factor receptor beta (Homo sapiens, UniProt P09619); settings: 3 uM
[8] = molecular target: Hepatocyte growth factor receptor (Homo sapiens, UniProt P08581); experiment: Inhibition of MET at 3 uM
[9] = molecular target: Tyrosine-protein kinase SYK (Homo sapiens, UniProt P43405); experiment: Inhibition of Syk at 3 uM
[10] = molecular target: Insulin-like growth factor 1 receptor (Homo sapiens, UniProt P08069); settings: 3 uM
Insulin receptor = Insulin receptor (Homo sapiens, UniProt P06213); settings: 3 uM
[11] = molecular target: Tyrosine-protein kinase Blk (Homo sapiens) (UniProt P51451); experiment: Inhibition of Blk at 3 uM
[12] = molecular target: Aurora kinase A (Homo sapiens) (UniProt O14965); experiment: Inhibition of Aurora A at 3 uM
[13] = molecular target: Vascular endothelial growth factor receptor 1 (Homo sapiens, UniProt P17948); experiment: Inhibition of Flt1 at 3 uM
[14] = molecular target: T1, Receptor tyrosine-protein kinase erbB-2 (Homo sapiens, UniProt P04626); settings: SK-BR-3, 1 uM
[15] = molecular target: T1, Receptor tyrosine-protein kinase erbB-2; settings: SK-BR-3, 1 uM; remark: listed apart in the source
Focal adhesion kinase 1 = Focal adhesion kinase 1 (Homo sapiens, UniProt Q05397); settings: 3 uM
[16] = molecular target: Serine/threonine-protein kinase STK11 (Homo sapiens) (UniProt Q15831); settings: 3 uM
[17] = molecular target: 5'-AMP-activated protein kinase catalytic subunit alpha-1 (Homo sapiens, UniProt Q13131); settings: 3 uM
[18] = molecular target: Receptor-type tyrosine-protein kinase FLT3 (Homo sapiens) (UniProt P36888); settings: 3 uM
[19] = molecular target: Cyclin-dependent kinase 1/cyclin B1 (Homo sapiens) (UniProt P06493+P14635); settings: 3 uM
[20] = molecular target: Tyrosine-protein kinase JAK2 (Homo sapiens, UniProt O60674); settings: 3 uM
[21] = molecular target: Dual specificity mitogen-activated protein kinase kinase 1 (Homo sapiens, UniProt Q02750); settings: 3 uM
[22] = molecular target: Mast/stem cell growth factor receptor Kit (Homo sapiens, UniProt P10721); settings: 3 uM
[23] = molecular target: Tyrosine-protein kinase ABL1 (Homo sapiens, UniProt P00519); experiment: Inhibition of Abl at 3 uM
[24] = molecular target: Serine/threonine-protein kinase pim-1 (Homo sapiens, UniProt P11309); settings: 3 uM
[25] = AUC (0 to last) in ICR mouse at 10 mg/kg, po; assay type: ADME, organism-based; design: time 0 - last, dose 10 mg/kg, route oral; settings: plasma
Outline: (§2)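 Male ICR mice (27 5 g) and male Sprague-Dawley rats (250 10 g), n = 3 per route. Single oral gavage dose (mice 10 mg/kg, rats 5 mg/kg) and tail-vein iv dose (mice 2 mg/kg, rats 1 mg/kg). Compound given as HCl salt in 30% PEG400 and 5% ethanol in distilled water. Jugular blood drawn at set times over at least 24 h into heparin. Plasma level measured by LC/MS/MS after acetonitrile protein precipitation.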

[26] = Half life in ICR mouse at 10 mg/kg, po; assay type: ADME, organism-based; design: dose 10 mg/kg, route oral; settings: in vivo; outline: as §2
[27] = Cmax in ICR mouse at 10 mg/kg, po; assay type: ADME, organism-based; design: dose 10 mg/kg, route oral; settings: in vivo; outline: as §2
[28] = Half life in Sprague-Dawley rat at 5 mg/kg, po; assay type: ADME, organism-based; design: dose 5 mg/kg, route oral; settings: in vivo; outline: as §2
[29] = Oral bioavailability in ICR mouse at 10 mg/kg; assay type: ADME, organism-based; settings: in vivo; outline: as §2
[30] = Oral bioavailability in Sprague-Dawley rat at 5 mg/kg; assay type: ADME, organism-based; settings: in vivo; outline: as §2
[31] = Cmax in Sprague-Dawley rat at 5 mg/kg, po; assay type: ADME, organism-based; design: dose 5 mg/kg, route oral; settings: in vivo; outline: as §2
[32] = AUC (0 to last) in Sprague-Dawley rat at 5 mg/kg, po; assay type: ADME, organism-based; design: dose 5 mg/kg, route oral, time 0 - last; settings: plasma; outline: as §2

T1 sequence (P04626 whole entry): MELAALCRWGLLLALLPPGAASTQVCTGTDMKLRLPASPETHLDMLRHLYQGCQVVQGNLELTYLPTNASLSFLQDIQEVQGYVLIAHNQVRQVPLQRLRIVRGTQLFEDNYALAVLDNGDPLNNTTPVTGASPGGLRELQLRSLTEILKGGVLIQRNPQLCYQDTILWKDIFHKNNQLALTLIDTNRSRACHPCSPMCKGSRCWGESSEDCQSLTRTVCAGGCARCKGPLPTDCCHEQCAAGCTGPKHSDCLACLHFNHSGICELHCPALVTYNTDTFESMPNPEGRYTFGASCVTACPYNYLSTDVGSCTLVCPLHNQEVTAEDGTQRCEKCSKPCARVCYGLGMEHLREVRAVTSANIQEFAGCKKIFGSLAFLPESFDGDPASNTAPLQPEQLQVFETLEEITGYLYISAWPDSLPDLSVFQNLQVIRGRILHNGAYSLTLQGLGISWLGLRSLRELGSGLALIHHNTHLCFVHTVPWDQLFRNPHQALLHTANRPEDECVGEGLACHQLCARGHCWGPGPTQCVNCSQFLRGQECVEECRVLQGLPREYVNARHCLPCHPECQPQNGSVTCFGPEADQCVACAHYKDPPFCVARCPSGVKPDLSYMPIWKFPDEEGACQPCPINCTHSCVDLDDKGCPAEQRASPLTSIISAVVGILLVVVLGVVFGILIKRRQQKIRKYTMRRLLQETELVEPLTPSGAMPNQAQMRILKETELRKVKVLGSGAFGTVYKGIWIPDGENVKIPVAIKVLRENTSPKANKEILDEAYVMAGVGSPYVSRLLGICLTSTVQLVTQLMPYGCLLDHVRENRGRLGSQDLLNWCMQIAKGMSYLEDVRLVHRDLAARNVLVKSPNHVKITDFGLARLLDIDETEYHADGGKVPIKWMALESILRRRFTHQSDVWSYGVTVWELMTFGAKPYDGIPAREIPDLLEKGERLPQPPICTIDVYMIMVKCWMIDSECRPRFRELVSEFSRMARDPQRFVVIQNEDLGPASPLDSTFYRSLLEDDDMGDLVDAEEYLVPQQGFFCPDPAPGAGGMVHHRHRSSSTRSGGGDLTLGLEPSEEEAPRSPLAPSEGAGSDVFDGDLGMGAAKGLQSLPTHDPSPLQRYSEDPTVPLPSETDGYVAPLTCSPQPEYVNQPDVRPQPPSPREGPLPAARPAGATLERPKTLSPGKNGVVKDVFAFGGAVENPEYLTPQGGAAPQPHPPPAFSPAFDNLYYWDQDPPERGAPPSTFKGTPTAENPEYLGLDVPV
Platelet-derived growth factor receptor alpha, sequence (P16234 whole entry): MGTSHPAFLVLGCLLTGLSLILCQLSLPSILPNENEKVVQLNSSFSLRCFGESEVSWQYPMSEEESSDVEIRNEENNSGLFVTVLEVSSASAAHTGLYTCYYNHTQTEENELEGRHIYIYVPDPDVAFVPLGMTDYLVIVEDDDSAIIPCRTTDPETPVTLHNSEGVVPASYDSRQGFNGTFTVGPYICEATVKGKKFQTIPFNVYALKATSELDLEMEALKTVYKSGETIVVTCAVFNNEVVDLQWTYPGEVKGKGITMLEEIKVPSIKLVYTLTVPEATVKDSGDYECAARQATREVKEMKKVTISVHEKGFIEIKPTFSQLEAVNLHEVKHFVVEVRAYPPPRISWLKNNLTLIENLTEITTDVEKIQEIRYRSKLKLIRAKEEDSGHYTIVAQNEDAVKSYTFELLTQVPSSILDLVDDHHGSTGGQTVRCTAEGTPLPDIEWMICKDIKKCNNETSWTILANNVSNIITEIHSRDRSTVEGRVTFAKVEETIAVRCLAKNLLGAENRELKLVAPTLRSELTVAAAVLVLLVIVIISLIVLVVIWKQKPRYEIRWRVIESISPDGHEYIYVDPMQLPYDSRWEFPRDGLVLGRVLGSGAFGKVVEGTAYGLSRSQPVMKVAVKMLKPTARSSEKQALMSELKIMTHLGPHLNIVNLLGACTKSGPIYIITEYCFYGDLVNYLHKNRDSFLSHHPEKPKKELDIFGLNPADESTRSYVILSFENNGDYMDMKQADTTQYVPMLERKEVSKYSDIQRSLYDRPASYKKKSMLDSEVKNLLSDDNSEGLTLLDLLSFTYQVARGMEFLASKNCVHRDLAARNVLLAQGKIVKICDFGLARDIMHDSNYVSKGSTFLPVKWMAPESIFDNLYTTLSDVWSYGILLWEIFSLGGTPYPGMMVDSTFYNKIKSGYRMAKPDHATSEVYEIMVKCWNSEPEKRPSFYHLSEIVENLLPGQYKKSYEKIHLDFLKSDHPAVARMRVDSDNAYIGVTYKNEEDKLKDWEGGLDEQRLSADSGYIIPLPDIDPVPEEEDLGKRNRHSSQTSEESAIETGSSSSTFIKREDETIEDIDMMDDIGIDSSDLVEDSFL
Serine/threonine-protein kinase STK11 (Homo sapiens), sequence (Q15831 whole entry): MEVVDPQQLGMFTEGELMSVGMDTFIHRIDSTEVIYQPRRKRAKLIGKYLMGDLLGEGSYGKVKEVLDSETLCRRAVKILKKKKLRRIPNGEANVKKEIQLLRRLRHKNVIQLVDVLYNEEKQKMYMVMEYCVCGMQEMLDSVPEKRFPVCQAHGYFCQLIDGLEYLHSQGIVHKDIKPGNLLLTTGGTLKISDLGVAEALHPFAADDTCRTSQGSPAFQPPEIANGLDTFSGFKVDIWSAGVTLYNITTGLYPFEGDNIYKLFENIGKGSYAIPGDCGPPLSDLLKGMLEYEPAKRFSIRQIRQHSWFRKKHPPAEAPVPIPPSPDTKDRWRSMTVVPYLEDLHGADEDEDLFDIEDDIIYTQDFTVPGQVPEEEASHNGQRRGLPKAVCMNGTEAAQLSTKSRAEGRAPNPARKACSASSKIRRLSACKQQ
Tyrosine-protein kinase JAK2, sequence (O60674 whole entry): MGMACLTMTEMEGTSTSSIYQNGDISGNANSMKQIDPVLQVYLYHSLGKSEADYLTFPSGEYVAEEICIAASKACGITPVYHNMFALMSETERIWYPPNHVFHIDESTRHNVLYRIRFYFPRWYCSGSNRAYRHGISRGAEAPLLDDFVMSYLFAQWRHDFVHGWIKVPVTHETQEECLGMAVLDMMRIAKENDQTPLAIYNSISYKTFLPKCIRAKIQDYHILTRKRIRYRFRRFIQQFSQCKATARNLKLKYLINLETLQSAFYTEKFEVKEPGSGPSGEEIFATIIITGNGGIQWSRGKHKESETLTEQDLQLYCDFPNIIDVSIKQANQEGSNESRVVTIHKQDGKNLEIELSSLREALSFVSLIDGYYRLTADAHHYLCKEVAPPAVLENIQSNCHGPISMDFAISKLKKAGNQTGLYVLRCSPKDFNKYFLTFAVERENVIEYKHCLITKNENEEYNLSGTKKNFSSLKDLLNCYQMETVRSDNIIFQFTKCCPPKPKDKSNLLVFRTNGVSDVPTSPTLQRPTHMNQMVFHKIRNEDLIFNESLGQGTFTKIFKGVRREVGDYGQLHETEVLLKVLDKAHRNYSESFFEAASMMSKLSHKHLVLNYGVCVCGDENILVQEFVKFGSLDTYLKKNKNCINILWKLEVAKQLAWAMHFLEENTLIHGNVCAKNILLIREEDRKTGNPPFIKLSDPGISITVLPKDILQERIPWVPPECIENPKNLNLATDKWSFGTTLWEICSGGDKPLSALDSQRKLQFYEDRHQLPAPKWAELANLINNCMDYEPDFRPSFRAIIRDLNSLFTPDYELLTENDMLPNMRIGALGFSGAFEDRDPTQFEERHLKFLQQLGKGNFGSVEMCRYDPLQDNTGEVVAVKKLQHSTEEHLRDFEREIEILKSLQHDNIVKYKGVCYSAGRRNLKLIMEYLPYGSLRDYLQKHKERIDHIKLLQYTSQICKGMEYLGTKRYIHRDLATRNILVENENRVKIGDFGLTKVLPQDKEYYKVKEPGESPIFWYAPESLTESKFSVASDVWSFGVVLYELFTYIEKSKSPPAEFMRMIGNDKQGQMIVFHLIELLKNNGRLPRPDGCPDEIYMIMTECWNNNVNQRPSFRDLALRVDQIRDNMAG
Fibroblast growth factor receptor 1, sequence (P11362 22-822 limits assumed): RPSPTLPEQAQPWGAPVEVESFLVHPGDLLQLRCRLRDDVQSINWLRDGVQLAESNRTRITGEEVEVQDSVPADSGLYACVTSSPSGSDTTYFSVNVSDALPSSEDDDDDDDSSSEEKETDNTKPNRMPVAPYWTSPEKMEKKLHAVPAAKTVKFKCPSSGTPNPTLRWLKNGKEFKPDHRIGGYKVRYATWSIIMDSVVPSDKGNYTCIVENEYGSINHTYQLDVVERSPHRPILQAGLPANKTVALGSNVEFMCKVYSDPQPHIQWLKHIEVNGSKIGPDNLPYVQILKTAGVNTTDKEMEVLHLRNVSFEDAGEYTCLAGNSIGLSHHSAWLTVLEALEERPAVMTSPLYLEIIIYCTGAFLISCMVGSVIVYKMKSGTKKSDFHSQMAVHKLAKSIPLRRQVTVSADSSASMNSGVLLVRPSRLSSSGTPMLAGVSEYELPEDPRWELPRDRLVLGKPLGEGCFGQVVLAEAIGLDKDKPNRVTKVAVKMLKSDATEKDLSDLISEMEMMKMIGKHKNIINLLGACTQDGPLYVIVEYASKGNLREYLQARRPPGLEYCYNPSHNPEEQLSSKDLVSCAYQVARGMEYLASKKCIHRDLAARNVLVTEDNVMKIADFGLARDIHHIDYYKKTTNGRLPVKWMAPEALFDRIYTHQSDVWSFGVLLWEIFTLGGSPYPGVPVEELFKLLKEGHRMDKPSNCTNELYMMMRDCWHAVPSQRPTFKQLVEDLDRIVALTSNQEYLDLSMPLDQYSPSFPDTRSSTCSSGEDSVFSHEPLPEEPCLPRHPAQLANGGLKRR
Dual specificity mitogen-activated protein kinase kinase 1, sequence (Q02750 whole entry): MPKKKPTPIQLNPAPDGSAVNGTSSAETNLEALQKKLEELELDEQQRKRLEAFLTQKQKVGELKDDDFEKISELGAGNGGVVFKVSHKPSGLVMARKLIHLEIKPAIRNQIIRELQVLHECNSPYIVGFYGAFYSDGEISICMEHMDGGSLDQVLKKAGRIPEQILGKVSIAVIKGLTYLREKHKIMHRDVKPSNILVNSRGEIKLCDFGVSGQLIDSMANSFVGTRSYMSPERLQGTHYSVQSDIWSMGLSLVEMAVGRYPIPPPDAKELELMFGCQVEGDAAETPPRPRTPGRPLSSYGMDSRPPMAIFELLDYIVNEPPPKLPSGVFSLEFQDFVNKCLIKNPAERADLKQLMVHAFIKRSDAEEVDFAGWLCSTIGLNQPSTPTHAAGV

## C=CC(=O)NCc1coc(-c2c(N)ncnc2Nc2ccc(Oc3ccc(F)cc3)c(Cl)c2)n1
[1]; liver microsomes
  half-life at 5 µM: > 100 min
[2]; liver microsomes
  half-life at 5 µM: 66 min
[3]; liver microsomes
  half-life at 5 µM: > 100 min
SK-BR-3
  IC50: 0.006 µM
[4]; liver microsomes
  half-life at 5 µM: > 100 min
A-431
  IC50: 0.039 µM

## C=CC(=O)NCc1coc(-c2c(N)ncnc2Nc2ccc(Oc3cc(C(F)(F)F)nn3C)c(Cl)c2)n1
[1]; microsomes
  half-life at 5 µM: > 100 min
[2]; microsomes
  half-life at 5 µM: > 100 min
[3]; microsomes
  half-life at 5 µM: > 100 min
SK-BR-3
  IC50: 0.0033 µM
[4]; microsomes
  half-life at 5 µM: > 100 min
A-431
  IC50: 0.065 µM

## C=CC(=O)NCc1coc(-c2c(N)ncnc2Nc2ccc(Oc3ccnn3C)c(Cl)c2)n1
[1]; microsomes
  half-life at 5 µM: > 100 min
[2]; microsomes
  half-life at 5 µM: 25 min
[3]; microsomes
  half-life at 5 µM: 39 min
SK-BR-3
  IC50: 0.004 µM
[4]; microsomes
  half-life at 5 µM: 51 min
A-431
  IC50: 0.066 µM

## C=CC(=O)NCC#Cc1cncnc1Nc1ccc(OCc2ccccn2)c(Cl)c1
SK-BR-3
  IC50: > 1 µM
A-431
  IC50: > 1 µM

## C=CC(=O)NCc1coc(-c2c(N)ncnc2Nc2ccc(Oc3cc(Cl)ccc3Cl)c(Cl)c2)n1
[1]; liver microsomes
  half-life at 5 µM: 96 min
[2]; liver microsomes
  half-life at 5 µM: 51 min
[3]; liver microsomes
  half-life at 5 µM: 57 min
SK-BR-3
  IC50: 0.0019 µM
[4]; liver microsomes
  half-life at 5 µM: > 100 min
A-431
  IC50: 0.184 µM

## C=CC(=O)NCc1coc(-c2c(N)ncnc2Nc2ccc(Oc3ccccc3)c(Cl)c2)n1
[1]; liver microsomes
  half-life at 5 µM: > 100 min
[2]; liver microsomes
  half-life at 5 µM: 59 min
[3]; liver microsomes
  half-life at 5 µM: 48 min
SK-BR-3
  IC50: 0.0031 µM
[4]; liver microsomes
  half-life at 5 µM: > 100 min
A-431
  IC50: 0.06 µM

## C=CC(=O)NCc1coc(-c2c(N)ncnc2Nc2ccc(OCc3cccc(F)c3)c(Cl)c2)n1
[1]; liver microsomes
  half-life at 5 µM: 45 min
[2]; liver microsomes
  half-life at 5 µM: 29 min
SK-BR-3
  IC50: 0.0039 µM
[4]; liver microsomes
  half-life at 5 µM: > 100 min
A-431
  IC50: 0.059 µM

## C=CC(=O)NCc1coc(-c2c(N)ncnc2Nc2ccc(Oc3cccc(Cl)c3Cl)c(Cl)c2)n1
SK-BR-3
  IC50: 0.0182 µM
A-431
  IC50: 0.113 µM

## C=CC(=O)NCc1coc(-c2c(N)ncnc2Nc2ccc(Cl)c(Cl)c2F)n1
[1]; liver microsomes
  half-life at 5 µM: > 100 min
[2]; liver microsomes
  half-life at 5 µM: > 100 min
[3]; liver microsomes
  half-life at 5 µM: 74 min
SK-BR-3
  IC50: 0.0926 µM
[4]; liver microsomes
  half-life at 5 µM: > 100 min
A-431
  IC50: 0.282 µM

## C=CC(=O)NCc1coc(-c2c(N)ncnc2Nc2ccc(Oc3ccc(C)nc3)c(C)c2)n1
[1]; microsomes
  half-life at 5 µM: 39 min
[2]; microsomes
  half-life at 5 µM: 17 min
[3]; microsomes
  half-life at 5 µM: 43 min
SK-BR-3
  IC50: 0.0011 µM
[4]; microsomes
  half-life at 5 µM: 41 min
A-431
  IC50: 0.064 µM

## C=CC(=O)NCc1coc(-c2c(N)ncnc2Nc2ccc(Oc3cccc(F)c3)c(Cl)c2)n1
[1]; liver microsomes
  half-life at 5 µM: > 100 min
[2]; liver microsomes
  half-life at 5 µM: 54 min
[3]; liver microsomes
  half-life at 5 µM: > 100 min
SK-BR-3
  IC50: 0.0005 µM
[4]; liver microsomes
  half-life at 5 µM: > 100 min
A-431
  IC50: 0.075 µM

## C=CC(=O)NCc1coc(-c2c(N)ncnc2Nc2ccc(OCc3ccccn3)c(F)c2)n1
[1]; liver microsomes
  half-life at 5 µM: 27 min
[2]; liver microsomes
  half-life at 5 µM: 16 min
[3]; liver microsomes
  half-life at 5 µM: 9 min
SK-BR-3
  IC50: 0.0061 µM
[4]; liver microsomes
  half-life at 5 µM: 44 min
A-431
  IC50: 0.063 µM

## C=CC(=O)NCc1coc(-c2c(N)ncnc2Nc2ccc(OCc3ccccn3)c(Cl)c2)n1
[5]
  inhibition: 0%
[6]
  inhibition: 0%
[7]
  inhibition: 0%
[8]
  inhibition: 13%
[9]
  inhibition: 15%
[10]
  inhibition: 0%
Insulin receptor
  inhibition: 0%
[11]
  inhibition: 77%
[12]
  inhibition: 42%
[13]
  inhibition: 15%
[14]
  inhibition: 68.2%
[15]
  inhibition: 87.5%
Focal adhesion kinase 1
  inhibition: 0%
[16]
  inhibition: 0%
[17]
  inhibition: 0%
[18]
  inhibition: 0%
[19]
  inhibition: 0%
[20]
  inhibition: 0%
[21]
  inhibition: 14%
[22]
  inhibition: 0%
[23]
  inhibition: 15%
[24]
  inhibition: 2%

## C=CC(=O)NCc1coc(-c2c(N)ncnc2Nc2ccc(Oc3ccccc3F)c(Cl)c2)n1
SK-BR-3
  IC50: 0.0047 µM
A-431
  IC50: 0.029 µM

## C=CC(=O)NCc1coc(-c2c(N)ncnc2Nc2ccc(Oc3ccc(Cl)cc3Cl)c(Cl)c2)n1
SK-BR-3
  IC50: 0.0065 µM
A-431
  IC50: 0.105 µM

## C=CC(=O)Nc1cccc(-c2cncnc2Nc2ccc(OCc3ccccn3)c(Cl)c2)c1
SK-BR-3
  IC50: 0.0061 µM
A-431
  IC50: 0.593 µM

## C=CC(=O)NCc1coc(-c2c(N)ncnc2Nc2ccc(F)c(Cl)c2)n1
[1]; liver microsomes
  half-life at 5 µM: 16 min
[2]; liver microsomes
  half-life at 5 µM: 24 min
[3]; liver microsomes
  half-life at 5 µM: 9 min
SK-BR-3
  IC50: 0.0341 µM
[4]; liver microsomes
  half-life at 5 µM: 9 min
A-431
  IC50: 0.052 µM

## C=CC(=O)NCc1coc(-c2c(N)ncnc2Nc2ccc(Oc3ccc(C)nc3)c(Cl)c2)n1
SK-BR-3
  IC50: 0.0061 µM
A-431
  IC50: 0.068 µM

## C=CC(=O)NCc1coc(-c2c(N)ncnc2Nc2ccc(OCc3ccccn3)c(Cl)c2)n1.Cl
[25]
  AUC(0-t): 455 ng·h/mL
[26]
  half-life: 1660 min
[27]
  Cmax: 282 ng/mL
[28]
  half-life: 194 min
[29]
  bioavailability: 21.6%
[30]
  bioavailability: 21.9%
[31]
  Cmax: 189 ng/mL
[32]
  AUC(0-t): 440 ng·h/mL

## C=CC(=O)NCc1coc(-c2c(N)ncnc2Nc2ccc(Oc3ccccn3)c(Cl)c2)n1
[1]; liver microsomes
  half-life at 5 µM: 39 min
[2]; liver microsomes
  half-life at 5 µM: 16 min
[3]; liver microsomes
  half-life at 5 µM: 15 min
SK-BR-3
  IC50: 0.0017 µM
[4]; liver microsomes
  half-life at 5 µM: 24 min
A-431
  IC50: 0.036 µM

## C=CC(=O)NCCNC(=O)c1c(N)ncnc1Nc1ccc(OCc2ccccn2)c(Cl)c1
SK-BR-3
  IC50: > 1 µM
A-431
  IC50: > 1 µM

## C=CC(=O)NCc1cc(-c2cncnc2Nc2ccc(OCc3ccccn3)c(Cl)c2)on1
SK-BR-3
  IC50: 0.122 µM
A-431
  IC50: 0.0022 µM

## C=CC(=O)NCc1coc(-c2cncnc2Nc2ccc(OCc3ccccn3)c(Cl)c2)n1
SK-BR-3
  IC50: 0.0097 µM
A-431
  IC50: 0.105 µM

## C=CC(=O)NCc1coc(-c2c(N)ncnc2Nc2ccc(Oc3cccnc3)c(Cl)c2)n1
[1]; liver microsomes
  half-life at 5 µM: 15 min
[2]; liver microsomes
  half-life at 5 µM: 9 min
[3]; liver microsomes
  half-life at 5 µM: 18 min
SK-BR-3
  IC50: 0.0024 µM
[4]; liver microsomes
  half-life at 5 µM: 39 min
A-431
  IC50: 0.068 µM
